72 compounds from PubChem BioAssay AID2648 (Johns Hopkins Ion Channel Center, 2010) can be followed below.

Each structure is given as a SMILES string. In all, about 310,000 compounds went through this assay and about 1,100 (0.35%) were called active.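 The calls were made as follows: active = fluorescence ratio B-score, a plate-corrected score, at least three library SD, with initial intensity B-score within 5 SD; inactive = the rest.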 Many of the other results were omitted from the sample, so actives are more common in it than they were.

The target in this assay is Potassium voltage-gated channel subfamily KQT member 1 (Homo sapiens) (UniProt P51787). Put plainly: potentiators or activators of KCNQ1 channel, primary screen, cell-based, thallium flux, high-throughput (AID 2648). Particulars: CHO-K1 KCNQ1, thallium flux FluxOR fluorescence, at 10 µM; stronger effect = higher value. A digest of the protocol: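 Assay system: stable KCNQ1 CHO-K1 line; medium: assay buffer, equal DMSO in all wells; timing: 90 min dye loading and 20 min compound exposure, both at room temperature; technique: kinetic FluxOR thallium fluorescence, 10-s 1-Hz baseline, 110-s post-stimulus read; read-out basis: B score of baseline-normalized fluorescence ratio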
Chain of Potassium voltage-gated channel subfamily KQT member 1 (Homo sapiens) (P51787 whole entry, looked up): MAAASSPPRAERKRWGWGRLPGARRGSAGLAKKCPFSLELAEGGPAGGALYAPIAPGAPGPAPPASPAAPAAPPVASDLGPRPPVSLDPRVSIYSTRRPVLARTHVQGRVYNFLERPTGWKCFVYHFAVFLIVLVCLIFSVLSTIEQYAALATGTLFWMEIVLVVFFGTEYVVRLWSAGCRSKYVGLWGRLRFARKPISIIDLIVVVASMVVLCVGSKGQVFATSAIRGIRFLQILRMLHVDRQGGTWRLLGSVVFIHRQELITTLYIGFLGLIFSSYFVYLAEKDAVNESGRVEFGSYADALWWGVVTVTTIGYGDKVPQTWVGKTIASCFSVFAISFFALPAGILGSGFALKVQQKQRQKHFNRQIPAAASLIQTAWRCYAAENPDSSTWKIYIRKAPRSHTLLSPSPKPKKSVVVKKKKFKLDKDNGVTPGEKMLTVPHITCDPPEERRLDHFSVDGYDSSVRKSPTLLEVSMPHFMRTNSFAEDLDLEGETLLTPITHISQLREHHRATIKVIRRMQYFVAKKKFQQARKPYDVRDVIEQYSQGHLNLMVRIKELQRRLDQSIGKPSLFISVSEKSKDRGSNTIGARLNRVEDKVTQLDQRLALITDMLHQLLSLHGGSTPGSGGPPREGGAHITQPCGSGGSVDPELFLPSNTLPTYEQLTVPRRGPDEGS
As for `CCN(CC)CCn1c(=S)[nH]c2ncccc2c1=O`, the B-score entry was “inactive”. Regarding `CN(Cc1cccs1)C(=O)Cc1c[nH]c2ccccc12`, the B-score entry was “inactive”.

In the case of `S=C(NCC1COc2ccccc2O1)Nc1ccc(Br)cc1` (configuration not stated), the B-score entry was “inactive”. In the case of `O=C(Nc1cccn(Cc2ccccc2Cl)c1=O)NC1CCCCC1`, the B-score entry is “inactive”. `Cc1cccc(NC(=O)NC(=S)NC(=O)c2ccccc2)c1`: the B-score result is “inactive”. As for `Cc1cccc(NC(=O)c2ccc([N+](=O)[O-])o2)c1`, the B-score result is “inactive”. As to `Cc1cccc2sc(N(CCCN(C)C)C(=O)CCS(=O)(=O)c3ccccc3)nc12`, the B-score is 30 (active).

With `CCn1c(O)c(N=NC2=NC(=O)CS2)c2cc(C)ccc21`, the B-score is 11 (active).

Regarding `Cc1cccc(C(=O)NCCCN(C)CCCNC(=O)c2cccc(C)c2)c1`, the B-score result is “inactive”. With `Cc1ccc(/C=N/NC(=O)c2cc3ccccc3cc2O)o1`, the B-score is 41 (active). For the compound `O=C(NC(=S)NC1CCCCC1)c1ccc(Cl)cc1`, the B-score is 9 (active). As for `c1ccc(NCc2cccc3ccccc23)nc1`, the B-score result was “inactive”. Regarding `CC(Oc1ccc2ccccc2c1)C(=O)NNC(=S)NC(=O)c1ccco1` (configuration not stated), the B-score is 38 (active). In the case of `Cc1cc(=O)oc2c(C)c(OCC(=O)NCCN3CCOCC3)ccc12`, the B-score result was “inactive”. `CC(=O)N(CCCN(C)C)c1nc2ccc(C)cc2s1`: the B-score result is “inactive”. For `O=C1N[C@@H](Cc2ccccc2)C(=O)N2[C@H]1C[C@]1(Br)c3ccccc3N(S(=O)(=O)c3ccccc3)[C@H]21`, the B-score result is “inactive”. With `CCc1ccc(Oc2coc3cc(O)ccc3c2=O)cc1`, the B-score result was “inactive”.

For the compound `COC(=O)c1sccc1NC(=O)COc1ccc(Cl)cc1`, the B-score entry is “inactive”. `CN1CCN(S(=O)(=O)c2ccc(NC(=S)NC(=O)C3CC3)cc2)CC1`: the B-score entry was “inactive”. For the compound `CCOC(=O)C1=C(C)Nc2sc(C(=O)c3ccc(Br)cc3)c(N)c2C1c1ccc(C(=O)OC)cc1` (configuration not stated), the B-score result was “inactive”. Consider `Oc1ccc(N=Nc2nccs2)c(O)c1`, for which the B-score result is “inactive”. Consider `O=C(Nc1cccc(Cl)c1)Nc1nnc(-c2ccccc2)o1`, for which the B-score entry was “inactive”.

As to `CCOC(=O)c1c(NC(=S)Nc2ccccc2)sc2c1CCN(C)C2`, the B-score entry is “inactive”. The figure for `O=C(Nc1nnc(-c2ccc(Cl)cc2)o1)c1ccccc1Br` is 8 (active). `Cc1cc2occ(CC(=O)NNC(=O)c3ccccc3F)c2cc1C`: the B-score result is “inactive”. Take `Cc1cccn2cc(-c3cccc(S(=O)(=O)N4CCCCC4)c3)nc12`: the B-score entry is “inactive”. For `NC(=O)c1c(Nc2nc3c(F)cccc3s2)sc2c1CCCC2`, the B-score entry was “inactive”. For the compound `CCOC(=O)N1CCN(C(=O)C(C)NC(=O)c2ccco2)CC1` (configuration not stated), the B-score entry is “inactive”. As to `COCC(=O)N1CCc2ccc(NC(=O)c3ccccc3Cl)cc2C1`, the B-score entry was “inactive”. For `CC(OC(=O)C1CC(=O)N(Cc2ccccc2)C1)C(=O)Nc1ccccc1[N+](=O)[O-]` (configuration not stated) the value was “inactive”. `CCOC(=O)c1ccc(Nc2cc3ccccc3c(=O)[nH]2)cc1`: the B-score result was “inactive”. As to `Cc1cccc(C(=O)N2CCN(S(=O)(=O)N3CCCCC3)CC2)c1`, the B-score result was “inactive”.

`Cc1ccc(C(=O)CN2C(=O)NC3(CCc4ccccc43)C2=O)c(C)c1` (configuration not stated): the B-score result is “inactive”. The entry for `Oc1ccc(Br)cc1C=Nc1ccc2[nH]ncc2c1` is “inactive”; for `CN(C)c1nc(=Nc2cccc(Cl)c2)ss1` it is 12 (active). With `NNc1nc2c(Cl)cccc2s1`, the B-score result was “inactive”. `CC1=C/C(=N\OS(=O)(=O)c2ccccc2)C=CC1=O`: the B-score is 9 (active). On to `O=C(Oc1c(-c2ccco2)oc2ccccc2c1=O)c1cccnc1`, for which the B-score was 15 (active). `COc1ccccc1OCc1nc2ccccc2s1`: the B-score entry was “inactive”.

On to `CCc1cc2c(=O)c(-c3ccon3)c(N)oc2cc1OC`, for which the B-score result was “inactive”. Turning to `FC(F)(F)c1ccc(CN2C[C@@H]3C(c4ccccc4)C4(c5ccccc5)CC3(C4)[C@H]2c2ccccc2)cc1` (some centres not stated), the B-score entry is “inactive”.

For the compound `Clc1ccc(C[n+]2cc(-c3ccc(Cl)cc3)n3c2CCC3)cc1`, the B-score entry was “inactive”. Turning to `Cc1nn(C)c(C(=O)NNC(=S)NC2CCCCC2)c1Cl`, the B-score result was “inactive”.

On to `Cc1ccc(C(=O)NNC(=O)C(C)Oc2ccc3ccccc3c2)o1` (configuration not stated), for which the B-score result is “inactive”.

As for `CCOC(=O)CN(C(=O)COc1nc(-c2ccccc2)cc(C)c1C#N)c1ccc(F)cc1`, the B-score result is “inactive”. With `Cc1oc2cc3oc(=O)ccc3cc2c1C`, the B-score result was “inactive”.

`OC(CNCc1ccc(Cl)c(Cl)c1)c1ccccc1` (configuration not stated): the B-score entry is “inactive”.

For `COCCNC(=O)CN1C(=O)CSc2ncccc21`, the B-score result is “inactive”. `CN(C(=O)c1c(Cl)cnn1C)C12CC3CC(CC(C3)C1)C2`: the B-score entry was “inactive”.

Take `O=C(C1=C(O)C(=O)N(CCOCCO)C1c1ccccn1)c1cccs1` (configuration not stated): the B-score result is “inactive”. Regarding `COc1ccc(C(=O)NC(=S)NC2CCCCC2)cc1`, the B-score entry is “inactive”. Regarding `COC(=O)c1sc(NC(=S)NC(=O)c2ccc(C)cc2)nc1C`, the B-score was 18 (active). For the compound `CCCCNC(=O)CN1C(=O)NC(Cc2ccccc2)(Cc2ccccc2)C1=O`, the B-score result is “inactive”. For `O=C1c2ccccc2NC(c2ccc(-c3cccc(Cl)c3)o2)N1O` (configuration not stated), the B-score is 10 (active). The entry for `CN(CC(=O)Nc1ccc(Cl)cc1)C(=O)CNC(=O)c1ccc2ccccc2c1` is “inactive”; for `Cn1c2ccccc2c2cc(/C=C(\NC(=O)c3ccccc3)C(=O)NCC(=O)O)ccc21` it is “inactive”. On to `NC(=O)Cc1ccc2c(c1)[nH]c1ccccc12`, for which the B-score entry was “inactive”. With `O=C(Nc1ccc(CN2CCOCC2)cc1)c1cc(Cl)ccc1Cl`, the B-score entry was “inactive”. As for `O=C1NC(c2ccccc2)CCC1(Cl)Cl` (configuration not stated), the B-score entry is “inactive”. Consider `Cc1ccc(O)c(NC(=O)COc2cc(C)ccc2C)c1`, for which the B-score entry was “inactive”.

`CCN(CC)S(=O)(=O)c1ccc(Cl)c(NC(=O)c2ccncc2)c1`: the B-score entry is “inactive”. As to `CCC1(C)Cc2c(sc3nc4n(c(=O)c23)CCCS4)CO1` (configuration not stated), the B-score result was “inactive”. For `CCOC(=O)c1c(NC(=S)NC)sc2c1CCCC2` the value was 77 (active); for `O=c1[nH]cnc2c1c(-c1ccccc1)cn2-c1ccc(F)cc1`, “inactive”. As to `CN(C)CCCn1c(=O)n(Cc2ccccc2)c(=O)c2c3c(sc21)CCCCC3`, the B-score result is “inactive”. Regarding `COc1ccc(C(=O)NC(=S)NNC(=O)c2c(-c3ccccc3)noc2C)cc1`, the B-score entry was “inactive”. Regarding `COCCNC(=O)CCCN1C(=O)c2ccccc2Sc2ncccc21`, the B-score result was “inactive”. The figure for `Cc1cc(Nc2cc(N3CCN(C)CC3)nc(Sc3ccc(NC(=O)C4CC4)cc3)n2)n[nH]1` is 7 (active); for `CCN(CC)S(=O)(=O)c1ccc(NC(=O)c2cccnc2Cl)c(NC(=O)c2cccnc2Cl)c1` it is 13 (active).

Consider `CCOC(=O)c1c(NC(=O)C2(C)Cc3ccccc3C(=O)O2)sc2c1CCCC2` (configuration not stated), for which the B-score entry is “inactive”.

On to `c1ccc2c(c1)OCC(CNc1ncnc3nc[nH]c13)O2` (configuration not stated), for which the B-score was 8 (active). As for `Cc1ccc(C)c(NC(=O)C(OC(=O)c2ccc(C)s2)c2ccccc2)c1` (configuration not stated), the B-score entry was “inactive”.
